Calls of active or inactive are those of the source. The calls are words filed in the database; no cut-off is given here.
How the values were obtained:
[1] = test system: DN32.D3; experiment: Stimulation of IL2 production in DN32.D3 cells at 500 ng/mL after 16 hrs; type: functional, cell-based; details: Mus musculus
Summary of the method: (§1)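 Rat basophilic leukemia cells transfected with mouse CD1d were pulsed with glycolipid at various concentrations for 4 h, then washed three times with PBS. They were co-cultured with DN32.D3 NKT hybridoma cells (Vα14+) for 16 h, and IL-2 in the supernatant was measured by ELISA. Data are means ± SD of duplicates, representative of two experiments.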

[2] = test system: Mus musculus; experiment: Elevation of IL4 in C57B/6 mouse at 1 ug, iv; type: functional, organism-based
Summary of the method: (§2)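 Naive C57BL/6 mice given glycolipid at 1 µg/mouse by intravenous injection; serum IFN-γ and IL-4 measured by ELISA at several time points after dosing. Data are means ± SD of three mice, representative of two separate experiments.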

[3] = test system: Mus musculus; experiment: Elevation of IFN-gamma in C57B/6 mouse at 1 ug, iv; type: functional, organism-based; summary of the method: as §2
[4] = test system: Splenocyte; experiment: Stimulation of IFN-gamma secretion from C57BL/6 mouse splenocytes at 125 ng/mL after 72 hrs; type: functional
Summary of the method: (§3)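 Splenocytes from naive C57BL/6 mice were cultured with glycolipid at various concentrations for 72 h. IFN-γ and IL-4 in the supernatant were measured by ELISA and expressed as relative activities. Data are means ± SD of duplicates, representative of two experiments; significance by Student's t test.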

[5] = test system: Splenocyte; experiment: Stimulation of IFN-gamma secretion from C57BL/6 mouse splenocytes at 32 ng/mL after 72 hrs; type: functional; summary of the method: as §3
[6] = test system: Mus musculus; experiment: Elevation of IL4 in C57B/6 mouse at 1 ug, iv after 2 hrs; type: functional, organism-based; summary of the method: as §2
[7] = test system: Mus musculus; experiment: Elevation of IFN-gamma in C57B/6 mouse at 1 ug, iv after 12 hrs; type: functional, organism-based; summary of the method: as §2
[8] = test system: Splenocyte; experiment: Stimulation of IL4 secretion from C57BL/6 mouse splenocytes at 125 ng/mL after 72 hrs; type: functional; summary of the method: as §3
[9] = test system: Splenocyte; experiment: Stimulation of IL4 secretion from C57BL/6 mouse splenocytes at 32 ng/mL after 72 hrs; type: functional; summary of the method: as §3
[10] = test system: Splenocyte; experiment: Stimulation of IL4 secretion from C57BL/6 mouse splenocytes at 125 ng/mL after 72 hrs relative to alphaGalCer; type: functional; summary of the method: as §3
[11] = test system: DN32.D3; experiment: Stimulation of IL2 production in DN32.D3 cells at 32 ng/mL after 16 hrs; type: functional, cell-based; details: Mus musculus; summary of the method: as §1
[12] = test system: Splenocyte; experiment: Stimulation of IL4 secretion from C57BL/6 mouse splenocytes at 32 ng/mL after 72 hrs relative to alphaGalCer; type: functional; summary of the method: as §3
[13] = test system: Splenocyte; experiment: Stimulation of IFN-gamma secretion from C57BL/6 mouse splenocytes at 125 ng/mL after 72 hrs relative to alphaGalCer; type: functional; summary of the method: as §3
[14] = test system: Splenocyte; experiment: Stimulation of IFN-gamma secretion from C57BL/6 mouse splenocytes at 32 ng/mL after 72 hrs relative to alphaGalCer; type: functional; summary of the method: as §3
[15] = test system: DN32.D3; experiment: Stimulation of IL2 production in DN32.D3 cells after 16 hrs; type: functional, cell-based; details: Mus musculus; summary of the method: as §1

In the case of `CCCCCCCCCCCCCC[C@@H](O)[C@@H](O)[C@H](CO[C@H]1O[C@H](CO)[C@H](O)[C@H](O)[C@H]1O)n1cc(CCCCCC)nn1`, the Activity [1] is reported as “inactive”, the Activity [2] is reported as “inactive” and the Activity [3] is reported as “inactive”.
With `CCCCCCCCCCCCCCCCCCCCCCCCCC(=O)N[C@@H](CO[C@H]1O[C@H](CO)[C@H](O)[C@H](O)[C@H]1O)[C@H](O)[C@H](O)CCCCCCCCCCCCCC` [RGI-7000] the Activity [4] was 12.8 ng/mL, the Activity [5] was 15.6 ng/mL and the Activity [6] was “Active”. For the same compound, the Activity [7] was “Active”, the Activity [8] was 0.9 ng/mL and the Activity [9] was 1.12 ng/mL.
For `CCCCCCCCCCCCCC[C@@H](O)[C@@H](O)[C@H](CO[C@H]1O[C@H](CO)[C@H](O)[C@H](O)[C@H]1O)n1cc(CCCCCCC)nn1`, the Activity [10] was “Active”, the Activity [2] was “inactive” and the Activity [3] was “inactive”.
In the case of `CCCCCCCCCCCCCCCCCCCCCCCCc1cn([C@@H](CO[C@H]2O[C@H](CO)[C@H](O)[C@H](O)[C@H]2O)[C@H](O)[C@H](O)CCCCCCCCCCCCCC)nn1`, the Activity [11] is reported as “Active”, the Activity [10] is reported as 1.09 ng/mL and the Activity [12] is reported as 1.51 ng/mL. It also gave an Activity [13] of 11.5 ng/mL and an Activity [14] of 4.63 ng/mL.
With `CCCCCCCCCCCCCCCCc1cn([C@@H](CO[C@H]2O[C@H](CO)[C@H](O)[C@H](O)[C@H]2O)[C@H](O)[C@H](O)CCCCCCCCCCCCCC)nn1` the Activity [2] was “inactive”, the Activity [3] was “inactive” and the Activity [15] was “inactive”.
For `CCCCCCCCCCCCCCCCCCCCCCCc1cn([C@@H](CO[C@H]2O[C@H](CO)[C@H](O)[C@H](O)[C@H]2O)[C@H](O)[C@H](O)CCCCCCCCCCCCCC)nn1`, the Activity [10] was “Active”.
